The test system of one data set is THLE-2. The data set can be described thus: Cytotoxicity against human THLE-2 cells assessed as decrease in cell viability measured after 72 hrs by Vialight-plus cell proliferation assay. The format is cell-based. The conditions noted are these: thle-2, 72 h. In short, it runs like this: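 Human THLE-2 cells exposed to compound for 72 h. Cytotoxicity reported as LC50 and pLC50, averaged from at least two independent experiments on different days.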

The target in data set [1] is T1, Histone-lysine N-methyltransferase EHMT2 (Homo sapiens, UniProt Q96KQ7).
T1 sequence (Q96KQ7 whole entry): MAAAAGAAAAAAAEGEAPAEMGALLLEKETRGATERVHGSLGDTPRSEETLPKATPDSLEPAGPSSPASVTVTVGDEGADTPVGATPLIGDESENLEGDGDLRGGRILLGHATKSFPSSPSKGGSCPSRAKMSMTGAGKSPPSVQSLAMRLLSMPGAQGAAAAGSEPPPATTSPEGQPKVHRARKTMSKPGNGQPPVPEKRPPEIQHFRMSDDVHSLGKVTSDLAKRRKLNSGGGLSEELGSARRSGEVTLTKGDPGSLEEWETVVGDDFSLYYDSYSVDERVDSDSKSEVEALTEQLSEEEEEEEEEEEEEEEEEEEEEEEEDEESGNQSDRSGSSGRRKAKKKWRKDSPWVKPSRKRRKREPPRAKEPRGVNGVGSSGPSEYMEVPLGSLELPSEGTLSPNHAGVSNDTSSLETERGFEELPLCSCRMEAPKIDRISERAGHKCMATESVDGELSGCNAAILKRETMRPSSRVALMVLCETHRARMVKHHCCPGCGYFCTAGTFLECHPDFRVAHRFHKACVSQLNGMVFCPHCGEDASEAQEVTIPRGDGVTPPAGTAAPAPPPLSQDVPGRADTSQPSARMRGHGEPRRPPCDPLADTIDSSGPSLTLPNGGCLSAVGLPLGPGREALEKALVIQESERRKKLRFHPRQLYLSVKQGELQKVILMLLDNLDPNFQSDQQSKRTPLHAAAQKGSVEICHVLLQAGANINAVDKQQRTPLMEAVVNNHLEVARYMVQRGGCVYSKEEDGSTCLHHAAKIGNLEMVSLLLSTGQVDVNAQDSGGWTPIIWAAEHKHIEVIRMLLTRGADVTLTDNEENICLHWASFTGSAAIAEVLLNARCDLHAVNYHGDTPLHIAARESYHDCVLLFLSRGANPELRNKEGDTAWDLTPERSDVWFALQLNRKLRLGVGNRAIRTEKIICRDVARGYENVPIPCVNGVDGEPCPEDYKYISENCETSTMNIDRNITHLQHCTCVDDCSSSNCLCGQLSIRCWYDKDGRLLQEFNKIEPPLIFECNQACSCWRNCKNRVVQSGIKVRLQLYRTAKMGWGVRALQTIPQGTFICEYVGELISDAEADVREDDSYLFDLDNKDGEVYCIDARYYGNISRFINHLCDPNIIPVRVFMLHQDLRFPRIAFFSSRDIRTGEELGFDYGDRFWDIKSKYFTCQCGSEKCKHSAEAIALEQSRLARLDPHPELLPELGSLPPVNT
The data set is described as follows: Inhibition of human G9a enzyme using histone monomethyl-H3K9 peptide as substrate incubated for 1 hr in presence of SAM by TR-FRET assay. (TR-FRET usually uses a lanthanide donor and a delayed reading to cut background.)

The target of data set [2] is DNA (cytosine-5)-methyltransferase 1 (Homo sapiens, UniProt P26358). The data set is described as follows: Inhibition of human DNMT1 enzyme using polydeoxy-inosine polydeoxy-cytosine DNA as substrate incubated for 15 mins in presence of SAM by TR-FRET assay.
Data set [3] deals with T2, Protein deacetylase HDAC6 (Homo sapiens, UniProt Q9UBN7).
T2 sequence (Q9UBN7 whole entry): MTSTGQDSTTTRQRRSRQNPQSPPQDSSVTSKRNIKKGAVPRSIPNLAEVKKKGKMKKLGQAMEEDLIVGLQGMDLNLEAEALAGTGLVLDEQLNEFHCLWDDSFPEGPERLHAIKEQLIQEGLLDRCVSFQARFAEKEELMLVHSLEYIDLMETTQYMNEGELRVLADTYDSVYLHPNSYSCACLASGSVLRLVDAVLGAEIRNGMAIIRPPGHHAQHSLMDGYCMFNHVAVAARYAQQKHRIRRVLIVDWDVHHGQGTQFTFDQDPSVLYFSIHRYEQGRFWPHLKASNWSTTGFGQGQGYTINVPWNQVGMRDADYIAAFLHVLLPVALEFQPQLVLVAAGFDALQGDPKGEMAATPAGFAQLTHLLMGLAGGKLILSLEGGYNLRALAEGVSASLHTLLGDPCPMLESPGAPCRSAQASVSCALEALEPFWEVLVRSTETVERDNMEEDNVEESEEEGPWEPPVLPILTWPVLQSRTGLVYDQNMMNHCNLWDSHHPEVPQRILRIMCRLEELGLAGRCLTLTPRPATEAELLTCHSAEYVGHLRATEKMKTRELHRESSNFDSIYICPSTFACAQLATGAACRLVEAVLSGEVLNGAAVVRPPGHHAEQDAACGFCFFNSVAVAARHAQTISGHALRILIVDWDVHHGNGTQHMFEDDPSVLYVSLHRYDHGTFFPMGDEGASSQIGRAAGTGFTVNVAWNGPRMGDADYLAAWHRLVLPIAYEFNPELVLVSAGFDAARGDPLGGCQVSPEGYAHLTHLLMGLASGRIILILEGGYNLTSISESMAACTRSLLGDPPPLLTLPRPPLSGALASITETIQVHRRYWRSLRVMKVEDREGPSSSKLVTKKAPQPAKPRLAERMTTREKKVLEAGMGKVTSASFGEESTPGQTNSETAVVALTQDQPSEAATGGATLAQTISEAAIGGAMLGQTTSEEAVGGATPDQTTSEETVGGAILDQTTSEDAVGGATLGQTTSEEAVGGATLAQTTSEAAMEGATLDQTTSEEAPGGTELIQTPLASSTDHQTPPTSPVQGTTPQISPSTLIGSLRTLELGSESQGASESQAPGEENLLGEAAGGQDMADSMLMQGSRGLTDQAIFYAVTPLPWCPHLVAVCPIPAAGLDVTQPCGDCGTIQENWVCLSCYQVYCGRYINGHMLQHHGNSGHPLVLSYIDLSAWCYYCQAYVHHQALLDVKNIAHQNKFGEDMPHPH
The data set can be described thus: Inhibition of full length human N-terminal GST-tagged HDAC6 using fluorogenic acetylated peptide as substrate incubated for 30 mins by fluorescence plate reader assay.

The next data set deals with MM1.S. The data set can be described thus: Antiproliferative activity against human MM1.S cells assessed as inhibition of cell proliferation measured up to 72 hrs by CellTiter96 Aqueous one reagent based assay. Format: functional.
For another data set, the target named is Histone deacetylase 1 (Homo sapiens, UniProt Q13547). The data set can be described thus: Inhibition of full length human C-terminal His-tagged/C-terminal Flag-tagged HDAC1 using fluorogenic acetylated peptide as substrate incubated for 30 mins by fluorescence plate reader assay.
The nature of data set [4]: Permeability of the compound in PBS/EtOH buffer (70:30) incubated for 18 hrs by UV plate reader based PAMPA assay. The conditions noted are these: read-out: permeability. The format is ADME. (The PAMPA barrier holds no transporters, so it reflects passive diffusion.)
[5] abbreviates: time hrs <=72, read-out: pGI50 (converted).

Consider 19 compounds from ChEMBL document CHEMBL4834403, “Design and Synthesis of Novel Epigenetic Inhibitors Targeting Histone Deacetylases, DNA Methyltransferase 1, and Lysine Methyltransferase G9a with In Vivo Efficacy in Multiple Myeloma” (J Med Chem, 2021).

The structures appear in SMILES notation. A value given as a limit tells only on which side of the number the result lay.

Sequence of Histone deacetylase 1 (Q13547 whole entry, the tested form may be a part): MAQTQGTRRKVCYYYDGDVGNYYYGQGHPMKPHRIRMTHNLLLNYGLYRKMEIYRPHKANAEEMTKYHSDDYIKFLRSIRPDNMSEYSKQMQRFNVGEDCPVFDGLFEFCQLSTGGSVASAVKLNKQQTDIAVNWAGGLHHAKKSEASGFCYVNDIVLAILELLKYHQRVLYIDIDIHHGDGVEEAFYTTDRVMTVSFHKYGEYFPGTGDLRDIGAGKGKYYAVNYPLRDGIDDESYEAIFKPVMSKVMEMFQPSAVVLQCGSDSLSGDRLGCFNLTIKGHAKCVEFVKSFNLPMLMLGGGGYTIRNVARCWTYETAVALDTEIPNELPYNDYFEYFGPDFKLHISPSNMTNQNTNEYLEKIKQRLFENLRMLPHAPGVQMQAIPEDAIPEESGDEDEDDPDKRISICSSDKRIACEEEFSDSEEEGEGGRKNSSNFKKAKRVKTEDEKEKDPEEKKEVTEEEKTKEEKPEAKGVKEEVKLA
Sequence of DNA (cytosine-5)-methyltransferase 1 (P26358 whole entry): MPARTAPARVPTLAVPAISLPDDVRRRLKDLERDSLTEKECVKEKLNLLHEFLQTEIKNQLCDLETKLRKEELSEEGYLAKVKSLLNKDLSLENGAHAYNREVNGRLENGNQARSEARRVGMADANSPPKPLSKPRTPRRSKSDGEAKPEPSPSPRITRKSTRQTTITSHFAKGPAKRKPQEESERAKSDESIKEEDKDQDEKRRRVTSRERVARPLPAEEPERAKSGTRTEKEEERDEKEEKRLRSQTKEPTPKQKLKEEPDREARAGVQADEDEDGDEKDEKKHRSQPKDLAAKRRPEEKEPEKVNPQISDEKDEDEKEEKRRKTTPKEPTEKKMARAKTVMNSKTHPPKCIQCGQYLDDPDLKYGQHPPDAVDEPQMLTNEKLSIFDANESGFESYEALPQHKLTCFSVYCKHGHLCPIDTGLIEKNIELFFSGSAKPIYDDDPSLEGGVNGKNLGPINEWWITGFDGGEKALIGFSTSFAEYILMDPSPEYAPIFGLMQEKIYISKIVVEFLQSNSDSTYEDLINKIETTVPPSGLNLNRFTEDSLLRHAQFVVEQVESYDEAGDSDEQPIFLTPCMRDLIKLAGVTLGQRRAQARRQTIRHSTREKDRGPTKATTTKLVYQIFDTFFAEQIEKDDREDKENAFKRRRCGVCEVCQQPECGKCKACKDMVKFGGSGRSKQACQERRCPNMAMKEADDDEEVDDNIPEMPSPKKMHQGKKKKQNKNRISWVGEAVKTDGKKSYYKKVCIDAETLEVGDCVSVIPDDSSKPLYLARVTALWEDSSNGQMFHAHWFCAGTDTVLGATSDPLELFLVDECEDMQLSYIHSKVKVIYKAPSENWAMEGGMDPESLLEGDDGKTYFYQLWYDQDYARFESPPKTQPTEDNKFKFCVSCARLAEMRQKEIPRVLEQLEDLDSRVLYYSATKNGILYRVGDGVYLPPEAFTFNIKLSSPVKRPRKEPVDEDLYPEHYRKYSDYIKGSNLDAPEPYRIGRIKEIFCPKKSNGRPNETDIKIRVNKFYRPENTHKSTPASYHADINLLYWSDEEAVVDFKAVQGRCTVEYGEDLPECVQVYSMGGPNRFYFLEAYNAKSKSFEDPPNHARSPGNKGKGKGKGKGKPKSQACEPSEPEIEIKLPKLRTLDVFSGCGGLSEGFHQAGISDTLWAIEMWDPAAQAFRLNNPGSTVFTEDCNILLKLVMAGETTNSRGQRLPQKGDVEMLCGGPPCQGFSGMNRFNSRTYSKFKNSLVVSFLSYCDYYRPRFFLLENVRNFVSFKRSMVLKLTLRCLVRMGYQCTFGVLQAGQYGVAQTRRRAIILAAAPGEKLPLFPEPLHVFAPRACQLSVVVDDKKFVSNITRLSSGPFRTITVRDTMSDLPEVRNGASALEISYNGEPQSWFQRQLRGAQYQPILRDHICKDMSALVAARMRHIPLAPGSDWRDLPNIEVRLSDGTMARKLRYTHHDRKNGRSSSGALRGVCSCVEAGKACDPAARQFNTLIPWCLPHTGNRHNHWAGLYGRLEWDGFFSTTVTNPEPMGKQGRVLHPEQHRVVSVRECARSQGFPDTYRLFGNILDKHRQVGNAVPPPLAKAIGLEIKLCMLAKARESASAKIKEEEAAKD

For `COc1cc2c(NCC3CCN(c4ccc(C(=O)NO)cc4)CC3)cc(-c3ccc(C)o3)nc2cc1OCCCN1CCCC1`, in the data set on THLE-2, the LC50 is on record as 9700 nM. Also, the pLC50 with THLE-2 is on record as 5.01. Besides, the IC50 in data set [1] came to 269 nM; in data set [2], 417 nM; in data set [3] it was 67 nM; on Histone deacetylase 1, 78 nM. The GI50 is 3760 nM in the data set on MM1.S (time hrs <=72, read-out: GI50) and 3720 nM in the data set with MM1.S (setting [5]). Besides, the Papp at 18 h in data set [4] came to 0.05 ×10⁻⁶ cm/s.
With `Cc1[nH]c2ccccc2c1CCNCc1ccc(/C=C/C(=O)NO)cc1` [PANOBINOSTAT], the LC50 with THLE-2 is listed as 22 nM. In the data set with THLE-2, the pLC50 is on record as 7.66. The GI50 was 8.9 nM with MM1.S (time hrs <=72, read-out: GI50) and 8.91 nM with MM1.S (setting [5]). Besides, in data set [4], the Papp at 18 h is 1.42 ×10⁻⁶ cm/s.
Turning to `COc1cc2c(NCC3CCN(C4CCC(C(=O)NO)CC4)CC3)cc(-c3ccc(C)o3)nc2cc1OCCCN1CCCC1` (configuration not stated), the IC50 is 38 nM in data set [1], 566 nM in data set [2], above 20000 nM in data set [3] and above 20000 nM on Histone deacetylase 1.
For the compound `COc1cc2nc(-c3ccccc3)cc(NCC3CCN(c4ncc(C(=O)NO)cn4)CC3)c2cc1OC`, the IC50 in data set [1] was above 10000 nM; in data set [2] it was above 10000 nM; in data set [3], 230 nM; against Histone deacetylase 1, 3 nM.
Regarding `COc1cc2nc(C)cc(NCC3CCN(c4ncc(C(=O)NO)cn4)CC3)c2cc1OC`, the IC50 in data set [1] was 7.2 nM; in data set [2] it was above 10000 nM; in data set [3] it was 253 nM; at Histone deacetylase 1 it was 3 nM.
`COc1cc2nc(-c3cc(C)oc3C)cc(NCC3CCN(c4ncc(C(=O)NO)cn4)CC3)c2cc1OC`: the IC50 is above 10000 nM in data set [1], above 10000 nM in data set [2], 126 nM in data set [3] and 5 nM on Histone deacetylase 1.
Regarding `COc1cc2c(NCc3ccc([C@H]4CC[C@H](C(=O)NO)CC4)cc3)cc(-c3ccc(C)o3)nc2cc1OCCCN1CCCC1`, the IC50 is 1650 nM in data set [1], 2270 nM in data set [2], 9620 nM in data set [3] and 3320 nM against Histone deacetylase 1.
For `COc1cc2nc(N3CCCCC3)cc(NCC3CCN(c4ncc(C(=O)NO)cn4)CC3)c2cc1OC` the same measures were above 10000 nM, above 10000 nM, 234 nM and 3 nM.
On to `COc1cc2nc(-c3ccc(C)s3)cc(NCC3CCN(c4ncc(C(=O)NO)cn4)CC3)c2cc1OC`, for which the IC50 in data set [1] was above 10000 nM; in data set [2] it was above 10000 nM; in data set [3], 1260 nM; at Histone deacetylase 1, 17 nM.
Regarding `O=C(CCCCCCC(=O)Nc1ccccc1)NO` [VORINOSTAT], the IC50 in data set [1] and in data set [2] was above 10000 nM each time.
Turning to `COc1cc2nc(-c3ccc(C)o3)cc(N[C@H]3CC[C@H](C(=O)NO)CC3)c2cc1OC`, the IC50 was above 10000 nM in data set [1], 4180 nM in data set [2], above 20000 nM in data set [3] and above 4000 nM against Histone deacetylase 1.
As for `COc1cc2nc(-c3ccc(C)o3)cc(NCc3ccc(C(=O)NO)cn3)c2cc1OC`, the IC50 in data set [1] is above 10000 nM; in data set [2], above 10000 nM; in data set [3], 204 nM; at Histone deacetylase 1, 87 nM.
As to `COc1cc2c(NCC3CCN(Cc4ccc(C(=O)NO)cc4)CC3)cc(-c3ccc(C)o3)nc2cc1OCCCN1CCCC1`, the LC50 in the data set on THLE-2 is listed as 3890 nM. In the data set on THLE-2, the pLC50 is 5.41. The IC50 in data set [1] was 46 nM; in data set [2] it was 167 nM; in data set [3], 53 nM; at Histone deacetylase 1, 524 nM. The GI50 was 3570 nM with MM1.S (time hrs <=72, read-out: GI50) and 3550 nM with MM1.S (setting [5]).
Consider `COc1cc2c(NCC3CCN(c4ncc(C(=O)NO)cn4)CC3)cc(C)nc2cc1OCCCN1CCCC1`, for which the LC50 in the data set with THLE-2 was above 100000 nM. The pLC50 with THLE-2 was below 4. For the same compound, the IC50 in data set [1] turned out to be 4 nM; in data set [2], 555 nM; in data set [3], 350 nM; at Histone deacetylase 1 it was 7 nM. For the same compound, the GI50 is above 10000 nM in the data set on MM1.S (time hrs <=72, read-out: GI50) and above 10000 nM in the data set on MM1.S (setting [5]).
Turning to `COc1cc2c(NC3CCN(Cc4ccc(C(=O)NO)cc4)CC3)cc(-c3ccc(C)o3)nc2cc1OCCCN1CCCC1`, the LC50 with THLE-2 is reported as 22050 nM. The pLC50 in the data set with THLE-2 is on record as 4.66. The IC50 in data set [1] turned out to be 47 nM; in data set [2] it was 318 nM; in data set [3], 39 nM; against Histone deacetylase 1, 147 nM. Further, the GI50 in the data set with MM1.S (time hrs <=72, read-out: GI50) was 4210 nM; in the data set on MM1.S (setting [5]), 4170 nM.
As to `COc1cc2c(NCc3ccc([C@H]4CC[C@@H](C(=O)NO)CC4)cc3)cc(-c3ccc(C)o3)nc2cc1OCCCN1CCCC1`, the IC50 in data set [1] came to 1920 nM; in data set [2], 1430 nM; in data set [3], 351 nM; on Histone deacetylase 1, 115 nM.
In the same order, the values of `COc1cc2c(NCC3CCC(c4ccc(C(=O)NO)cc4)CC3)cc(-c3ccc(C)o3)nc2cc1OCCCN1CCCC1` (configuration not stated) are 3100 nM, 2760 nM, 122 nM and 34 nM.
For `COc1cc2nc(-c3ccc(C)o3)cc(NCC3CCN(c4ccc(C(=O)NO)cn4)CC3)c2cc1OC` the same measures were above 10000 nM, 8410 nM, 465 nM and 144 nM.
`COc1cc2nc(-c3ccc(C)o3)cc(N[C@H]3CC[C@@H](C(=O)NO)CC3)c2cc1OC`: the IC50 in data set [1] is above 10000 nM; in data set [2], 2660 nM; in data set [3], 2890 nM; at Histone deacetylase 1 it was 396 nM.

As a reminder, the LC50 is the concentration that kills 50% of the test population. As usually defined, the IC50 is the concentration that gives 50% inhibition.
